Laboratory results published in ChEMBL document CHEMBL1138799, “4-benzyl- and 4-benzoyl-3-dimethylaminopyridin-2(1H)-ones, a new family of potent anti-HIV agents: optimization and in vitro evaluation against clinically important HIV mutant strains” (J Med Chem, 2004).

Key:
[1] = tested on: Human immunodeficiency virus 1; assay: Inhibitory activity against HIV-1 mutant strain 138K; format: functional, organism-based
Procedure, shortened: (§1)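 Mutant HIV-1 made by recombining mutant PR-RT sequence into a PR-RT-deleted HXB2 proviral clone. Serial compound concentrations plated, then virus (200 CCID50/well) and MT4 cells (30 000 cells/well; RPMI 1640, 10% FCS) added; 5 days at 37 °C, 5% CO2; viability read by MTT. EC50 = concentration giving 50% infection versus drug-free control; mock-infected cultures run in parallel for toxicity.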

[2] = tested on: Human immunodeficiency virus 1; assay: Inhibitory activity against HIV-1 double mutants strain 100I and 103N; format: functional, organism-based; procedure, shortened: as §1
[3] = tested on: Human immunodeficiency virus 1; assay: Inhibitory activity against HIV-1 double mutants strain 101E and 103N; format: functional, organism-based; procedure, shortened: as §1
[4] = tested on: Human immunodeficiency virus 1; assay: Inhibitory activity against HIV-1 double mutants strain 103N and 181C; format: functional, organism-based; procedure, shortened: as §1
[5] = tested on: Human immunodeficiency virus 1; assay: Inhibitory activity against HIV-1 double mutants strain 227L and 106A; format: functional, organism-based; procedure, shortened: as §1
[6] = tested on: Human immunodeficiency virus 1; assay: Inhibitory activity against HIV-1 mutant strain 100I; format: functional, organism-based; procedure, shortened: as §1
[7] = tested on: Human immunodeficiency virus 1; assay: Inhibitory activity against HIV-1 mutant strain 101E; format: functional, organism-based; procedure, shortened: as §1
[8] = tested on: Human immunodeficiency virus 1; assay: Inhibitory activity against HIV-1 mutant strain 103N; format: functional, organism-based; procedure, shortened: as §1
[9] = tested on: Human immunodeficiency virus 1; assay: Inhibitory activity against HIV-1 mutant strain 106A; format: functional, organism-based; procedure, shortened: as §1
[10] = tested on: Human immunodeficiency virus 1; assay: Inhibitory activity against HIV-1 mutant strain 179E; format: functional, organism-based; procedure, shortened: as §1
[11] = tested on: Human immunodeficiency virus 1; assay: Inhibitory activity against HIV-1 mutant strain 181C; format: functional, organism-based; procedure, shortened: as §1
[12] = tested on: Human immunodeficiency virus 1; assay: Inhibitory activity against HIV-1 mutant strain 188L; format: functional, organism-based; procedure, shortened: as §1
[13] = tested on: Human immunodeficiency virus 1; assay: Inhibitory activity against HIV-1 mutant strain 190A; format: functional, organism-based; procedure, shortened: as §1
[14] = tested on: Human immunodeficiency virus 1; assay: Inhibitory activity against HIV-1 mutant strain 190S; format: functional, organism-based; procedure, shortened: as §1
[15] = tested on: Human immunodeficiency virus 1; assay: Inhibitory activity against HIV-1 mutant strain 227C; format: functional, organism-based; procedure, shortened: as §1
[16] = tested on: Human immunodeficiency virus 1; assay: Inhibitory activity against wild type HIV-1 LAI cell line; format: functional, organism-based; details: Human immunodeficiency virus 1, LAI
Procedure, shortened: (§2)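 MT4 human T-lymphoblastoid cells were grown in RPMI 1640 with 10% fetal calf serum and antibiotics at 37 °C and 5% CO2. A compound concentration series was combined with HIV-1 LAI at 200 CCID50/well and 30 000 cells/well. Mock-infected cultures with the same concentrations were run in parallel to measure cytotoxicity. After 5 days, cell viability was read by MTT colorimetry. EC50 is the concentration giving 50% infection versus the drug-free control.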

[17] = tested on: Human immunodeficiency virus 1; assay: Selectivity index of cytotoxic activity (CC50) to inhibitory activity (IC50) relative to LAI cell line; format: functional; procedure, shortened: as §2

SMILES	IC50 [1]	IC50 [2]	IC50 [3]	IC50 [4]	IC50 [5]	IC50 [6]	IC50 [7]	IC50 [8]	IC50 [9]	IC50 [10]	IC50 [11]	IC50 [12]	IC50 [13]	IC50 [14]	IC50 [15]	IC50 [16]	Selectivity index [17]
CCc1c(C)[nH]c(=O)c(N(C)C)c1C(=O)c1cc(C)cc(C)c1	5 nM	40 nM	10 nM	150 nM	390 nM	6 nM	8 nM	10 nM	6 nM	2 nM	60 nM	150 nM	10 nM	4 nM	630 nM	4 nM	2510
CCc1c(C)nc(O)c(N(C)C)c1C(=O)c1cccc(C#N)c1	4 nM	30 nM	20 nM	110 nM	50 nM	10 nM	7 nM	6 nM		4 nM	40 nM	390 nM	5 nM	2 nM	220 nM	2 nM	6310
Cc1ccnc2c1NC(=O)c1cccnc1N2C1CC1 [NEVIRAPINE]	50 nM		500 nM	40 nM	20 nM	310 nM	310 nM			190 nM	10000 nM	100000 nM		40 nM	130 nM	30 nM	
CCc1c(C)nc(O)c(N(C)C)c1Cc1cccc(F)c1								60 nM			160 nM	1580 nM				2 nM	39800
CCc1c(C)nc(O)c(N(C)C)c1Cc1ccccc1Br								250 nM			130 nM	1990 nM				6 nM	15900
CCc1c(C)nc(O)c(N(C)C)c1Cc1cccc(/C=C/C#N)c1	3 nM	30 nM	20 nM	30 nM	3160 nM	10 nM	6 nM	2 nM	2 nM	1 nM	10 nM	150 nM	8 nM	40 nM	390 nM	0.4 nM	25100
CCc1c(C)nc(O)c(N(C)C)c1Cc1cc(Cl)cc(Cl)c1		310 nM	200 nM	500 nM	500 nM	50 nM		20 nM			160 nM	630 nM			700 nM	8 nM	3980
CCc1c(C)nc(O)c(N(C)C)c1C(=O)c1cccc(-c2cccnc2)c1								50 nM			10000 nM	10000 nM				6 nM	126
C=Cc1cccc(C(=O)c2c(CC)c(C)nc(O)c2N(C)C)c1								30 nM			630 nM	790 nM				2 nM	12600
CCc1c(C)nc(O)c(N(C)C)c1C(=O)c1cccc(Br)c1	5 nM	70 nM	70 nM	970 nM	100 nM	20 nM	10 nM	20 nM		5 nM	150 nM	790 nM	7 nM	3 nM	260 nM	2 nM	12600
CCc1c(C)[nH]c(=O)c(N(C)C)c1Cc1cc(C)cc(C)c1				790 nM		50 nM	10 nM	30 nM	40 nM		100 nM	250 nM	60 nM			8 nM	12600
CCc1c(C)nc(O)c(N(C)C)c1C(=O)c1cccc(/C=C/c2cccnc2)c1								20 nM			60 nM	150 nM				3 nM	3160
CCc1c(C)nc(O)c(N(C)C)c1Cc1cccc(C(F)(F)F)c1								390 nM			30 nM	5010 nM				10 nM	10000
CCc1c(C)nc(O)c(N(C)C)c1Cc1cc(F)cc(F)c1								30 nM			100 nM	500 nM				10 nM	7940
CCc1c(C)nc(O)c(N(C)C)c1Cc1ccccc1Cl								390 nM			200 nM	790 nM				6 nM	15900
CCc1c(C)nc(O)c(N(C)C)c1Cc1ccccc1C								1250 nM			1000 nM	7940 nM				20 nM	3980
CCc1c(C)nc(O)c(N(C)C)c1C(=O)c1ccc(OC)c(C)c1								1580 nM			100000 nM	100000 nM				70 nM	200
CCc1c(C)nc(O)c(N(C)C)c1Cc1cccnc1								390 nM			1000 nM	3980 nM				10 nM	6310

SMILES	IC50 [1]	IC50 [2]	IC50 [3]	IC50 [4]	IC50 [5]	IC50 [6]	IC50 [7]	IC50 [8]	IC50 [9]	IC50 [10]	IC50 [11]	IC50 [12]	IC50 [13]	IC50 [14]	IC50 [15]	IC50 [16]	Selectivity index [17]
CCc1c(C)nc(O)c(N(C)C)c1C(=O)c1cccs1								310 nM			3980 nM	100000 nM				10 nM	6310
CCc1c(C)nc(O)c(N(C)C)c1C(=O)c1cc(Cl)cc(Cl)c1	10 nM	500 nM	40 nM	150 nM	60 nM	8 nM	10 nM	10 nM		10 nM	30 nM	310 nM	10 nM	3 nM	630 nM	2 nM	5010
CCc1c(C)nc(O)c(N(C)C)c1C(=O)c1cccc(/C=C/c2cnccn2)c1								50 nM			70 nM	200 nM				20 nM	3960
CCc1c(C)nc(O)c(N(C)C)c1Cc1ccccc1								200 nM			500 nM	7940 nM				4 nM	25100
CCc1c(C)nc(O)c(N(C)C)c1Cc1cn(C)c2ccccc12								390 nM			310 nM	250 nM				30 nM	2510
CCc1c(C)nc(O)c(N(C)C)c1Cc1cccc(OC)c1								100 nM			320 nM	310 nM				4 nM	12600
CCOC(=O)/C=C/C=C/c1cccc(C(=O)c2c(CC)c(C)nc(O)c2N(C)C)c1								40 nM			200 nM	630 nM				5 nM	398
CCc1c(C)nc(O)c(N(C)C)c1C(=O)c1cccc(CCC#N)c1								10 nM			250 nM	1990 nM				3 nM	31600
CCOC(=O)/C=C/c1cccc(C(=O)c2c(CC)c(C)nc(O)c2N(C)C)c1								10 nM			150 nM	150 nM				3 nM	3160
CCc1c(C)nc(O)c(N(C)C)c1C(=O)c1cccc(CO)c1								360 nM			3870 nM	18600 nM				50 nM	2940
CCc1c(C)nc(O)c(N(C)C)c1Cc1cccc(Br)c1								100 nM			6 nM	2510 nM				4 nM	25100
CCc1c(C)nc(O)c(N(C)C)c1C(=O)c1cccc(CC#N)c1								6 nM			120 nM	1000 nM				1 nM	31600
O=C1Nc2ccc(Cl)cc2[C@@](C#CC2CC2)(C(F)(F)F)O1 [EFAVIRENZ]	2 nM	10000 nM	150 nM	40 nM	20 nM	40 nM	6 nM	40 nM	40 nM	5 nM	2 nM	150 nM	10 nM	250 nM	150 nM		
CCc1c(C)nc(O)c(N(C)C)c1C(=O)c1cccc(/C(C)=C(\C)C#N)c1								20 nM			120 nM	1580 nM				6 nM	1580
CCc1c(C)nc(O)c(N(C)C)c1Cc1cccc(C)c1								20 nM			60 nM	1000 nM				2 nM	39900
CCc1c(C)nc(O)c(N(C)C)c1C(=O)c1cccc(C(C)=O)c1								120 nM			1000 nM	10000 nM				10 nM	3160
CCc1c(C)nc(O)c(N(C)C)c1C(=O)c1cccc(C(C)C#N)c1 (stereo not given)								8 nM			120 nM	250 nM				3 nM	31600
CCc1c(C)nc(O)c(N(C)C)c1C(=O)c1cccc(C=O)c1								120 nM			1250 nM	10000 nM				8 nM	2510
